Results: ChEMBL document CHEMBL1255284, “Aspergillus section Fumigati: antifungal susceptibility patterns and sequence-based identification” (2008)
Values after ≈ are worked out from the molar mass of the structure shown.

Key:
[1] = system: Aspergillus lentulus; assay: Antimicrobial activity against Aspergillus lentulus isolate CNM-CM-1290 obtained from sputum of patient after 48 hrs by broth microdilution method; assay type: functional; conditions: isolate CNM-CM-1290, 48 h
Summary of the method: (§1)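 CLSI M38-A broth microdilution with modifications: RPMI 1640 with L-glutamine, 2% glucose, buffered to pH 7 with 0.165 M MOPS. Inoculum of 1 × 10^5 to 5 × 10^5 CFU/ml from 3- to 5-day-old cultures. Incubated 35°C, 48 h, humid. Visual reading with a mirror. MIC is complete growth inhibition; echinocandin MEC is hyphal morphological alteration. Azoles 8 to 0.015 μg/ml; others 16 to 0.03 μg/ml.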

[2] = system: Aspergillus lentulus; assay: Antimicrobial activity against Aspergillus lentulus isolate CNM-CM-3134 obtained from sputum of patient after 48 hrs by broth microdilution method; assay type: functional; conditions: isolate CNM-CM-3134, 48 h; summary of the method: as §1
[3] = system: Aspergillus lentulus; assay: Antimicrobial activity against Aspergillus lentulus isolate CNM-CM-4420 obtained from nail of patient after 48 hrs by broth microdilution method; assay type: functional; conditions: isolate CNM-CM-4420, 48 h; summary of the method: as §1
[4] = system: Aspergillus viridinutans; assay: Antimicrobial activity against Aspergillus viridinutans isolate CNM-CM-4518 obtained from nail of patient after 48 hrs by broth microdilution method; assay type: functional; conditions: isolate CNM-CM-4518, 48 h; summary of the method: as §1
[5] = system: Neosartorya hiratsukae; assay: Antimicrobial activity against Neosartorya hiratsukae isolate CNM-CM-3305 obtained from skin of patient after 48 hrs by broth microdilution method; assay type: functional; conditions: Aspergillus hiratsukae, isolate CNM-CM-3305, 48 h; summary of the method: as §1
[6] = system: Aspergillus lentulus; assay: Antimicrobial activity against Aspergillus lentulus isolate CNM-CM-4426 obtained from sputum of patient after 48 hrs by broth microdilution method; assay type: functional; conditions: isolate CNM-CM-4426, 48 h; summary of the method: as §1
[7] = system: Aspergillus lentulus; assay: Antimicrobial activity against Aspergillus lentulus isolate CNM-CM-3583 obtained from sputum of patient after 48 hrs by broth microdilution method; assay type: functional; conditions: isolate CNM-CM-3583, 48 h; summary of the method: as §1
[8] = system: Aspergillus lentulus; assay: Antimicrobial activity against Aspergillus lentulus isolate CNM-CM-3599 obtained from sputum of patient after 48 hrs by broth microdilution method; assay type: functional; conditions: isolate CNM-CM-3599, 48 h; summary of the method: as §1
[9] = system: Aspergillus lentulus; assay: Antimicrobial activity against Aspergillus lentulus isolate CNM-CM-4428 obtained from skin of patient after 48 hrs by broth microdilution method; assay type: functional; conditions: isolate CNM-CM-4428, 48 h; summary of the method: as §1
[10] = system: Aspergillus fumigatus; assay: Antimicrobial activity against Aspergillus fumigatus ATCC 2004305 after 48 hrs by broth microdilution method; assay type: functional; conditions: ATCC 2004305, 48 h
[11] = system: Aspergillus viridinutans; assay: Antimicrobial activity against Aspergillus viridinutans isolate CNM-CM-3147 obtained from oropharyngeal exudate of patient after 48 hrs by broth microdilution method; assay type: functional; conditions: isolate CNM-CM-3147, 48 h; summary of the method: as §1
[12] = system: Aspergillus lentulus; assay: Antimicrobial activity against Aspergillus lentulus isolate CNM-CM-3364 obtained from bronchoalveolar lavage fluid of patient after 48 hrs by broth microdilution method; assay type: functional; conditions: isolate CNM-CM-3364, Lung; summary of the method: as §1
[13] = system: Aspergillus fumisynnematus; assay: Antimicrobial activity against Aspergillus fumisynnematus isolate CNM-CM-4063 obtained from bronchoalveolar aspirate of patient after 48 hrs by broth microdilution method; assay type: functional; conditions: isolate CNM-CM-4063, Lung; summary of the method: as §1
[14] = system: Neosartorya pseudofischeri; assay: Antimicrobial activity against Neosartorya pseudofischeri isolate CNM-CM-3769 obtained from sputum of patient after 48 hrs by broth microdilution method; assay type: functional; conditions: Aspergillus thermomutatus
Summary of the method: (§2)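 CLSI M38-A broth microdilution with modifications: RPMI 1640 with L-glutamine, MOPS-buffered to pH 7, plus 2% glucose. Inoculum 1 × 10^5 to 5 × 10^5 CFU/ml from 3–5-day cultures. Incubated at 35°C for 48 h, humid. Read visually with a mirror. MIC = complete growth inhibition; echinocandin MEC = altered hyphal morphology. QC strain A. fumigatus ATCC 2004305.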

[15] = system: Aspergillus lentulus; assay: Antimicrobial activity against Aspergillus lentulus isolate CNM-CM-3537 obtained from sputum of patient after 48 hrs by broth microdilution method; assay type: functional; conditions: isolate CNM-CM-3537, 48 h; summary of the method: as §1
[16] = system: Aspergillus lentulus; assay: Antimicrobial activity against Aspergillus lentulus isolate CNM-CM-3538 obtained from sputum of patient after 48 hrs by broth microdilution method; assay type: functional; conditions: isolate CNM-CM-3538, 48 h; summary of the method: as §1
[17] = system: Aspergillus lentulus; assay: Antimicrobial activity against Aspergillus lentulus isolate CNM-CM-4330 obtained from sputum of patient after 48 hrs by broth microdilution method; assay type: functional; conditions: isolate CNM-CM-4330, 48 h; summary of the method: as §1
[18] = system: Aspergillus fumigatiaffinis; assay: Antimicrobial activity against Aspergillus fumigatiaffinis isolate CNM-CM-2280 obtained from sputum of patient after 48 hrs by broth microdilution method; conditions: isolate CNM-CM-2280, 48 h
[19] = system: Neosartorya hiratsukae; assay: Antimicrobial activity against Neosartorya hiratsukae isolate CNM-CM-3740 obtained from oropharyngeal exudate of patient after 48 hrs by broth microdilution method; assay type: functional; conditions: Aspergillus hiratsukae, isolate CNM-CM-3740, 48 h; summary of the method: as §1
[20] = system: Neosartorya hiratsukae; assay: Antimicrobial activity against Neosartorya hiratsukae isolate CNM-CM-3303 obtained from skin of patient after 48 hrs by broth microdilution method; assay type: functional; conditions: Aspergillus hiratsukae, isolate CNM-CM-3303, 48 h; summary of the method: as §1
[21] = system: Aspergillus lentulus; assay: Antimicrobial activity against Aspergillus lentulus isolate CNM-CM-4370 obtained from sputum of patient after 48 hrs by broth microdilution method; assay type: functional; conditions: isolate CNM-CM-4370, 48 h; summary of the method: as §1
[22] = system: Neosartorya pseudofischeri; assay: Antimicrobial activity against Neosartorya pseudofischeri isolate CNM-CM-4060 obtained from sputum of patient after 48 hrs by broth microdilution method; assay type: functional; conditions: Aspergillus thermomutatus; summary of the method: as §2
[23] = system: Aspergillus lentulus; assay: Antimicrobial activity against Aspergillus lentulus isolate CNM-CM-4387 obtained from sputum of patient after 48 hrs by broth microdilution method; assay type: functional; conditions: isolate CNM-CM-4387, 48 h; summary of the method: as §1
[24] = system: Aspergillus lentulus; assay: Antimicrobial activity against Aspergillus lentulus isolate CNM-CM-4415 obtained from sputum of patient after 48 hrs by broth microdilution method; assay type: functional; conditions: isolate CNM-CM-4415, 48 h; summary of the method: as §1
[25] = system: Neosartorya hiratsukae; assay: Antimicrobial activity against Neosartorya hiratsukae isolate CNM-CM-4328 obtained from cornea of patient after 48 hrs by broth microdilution method; assay type: functional; conditions: Aspergillus hiratsukae, isolate CNM-CM-4328, Cornea; summary of the method: as §1
[26] = system: Neosartorya pseudofischeri; assay: Antimicrobial activity against Neosartorya pseudofischeri isolate CNM-CM-2270 obtained from sputum of patient after 48 hrs by broth microdilution method; assay type: functional; conditions: Aspergillus thermomutatus, isolate CNM-CM-2270, 48 h; summary of the method: as §2
[27] = system: Neosartorya pseudofischeri; assay: Antimicrobial activity against Neosartorya pseudofischeri isolate CNM-CM-3914 obtained from nail of patient after 48 hrs by broth microdilution method; assay type: functional; conditions: Aspergillus thermomutatus, isolate CNM-CM-3914, 48 h; summary of the method: as §2
[28] = system: Aspergillus fumigatiaffinis; assay: Antimicrobial activity against Aspergillus fumigatiaffinis isolate CNM-CM-3227 obtained from bronchoalveolar lavage fluid of patient after 48 hrs by broth microdilution method; conditions: isolate CNM-CM-3227, Lung
[29] = system: Neosartorya hiratsukae; assay: Antimicrobial activity against Neosartorya hiratsukae isolate CNM-CM-3764 obtained from oropharyngeal exudate of patient after 48 hrs by broth microdilution method; assay type: functional; conditions: Aspergillus hiratsukae, isolate CNM-CM-3764, 48 h; summary of the method: as §1

Which results are given for `C[C@@H](c1nc(-c2ccc(C#N)cc2)cs1)[C@](O)(Cn1cncn1)c1ccc(F)cc1F` [RAVUCONAZOLE]?
MIC [1]: 3.5 µg/mL (≈ 8 µM); MIC [2]: 6 µg/mL (≈ 13.7 µM); MIC [3]: 4 µg/mL (≈ 9.14 µM); MIC [4]: 4 µg/mL (≈ 9.14 µM); MIC [5]: 0.25 µg/mL (≈ 0.571 µM); MIC [6]: 5.33 µg/mL (≈ 12.2 µM); MIC [7]: 2 µg/mL (≈ 4.57 µM); MIC [8]: 2 µg/mL (≈ 4.57 µM); MIC [9]: 5 µg/mL (≈ 11.4 µM); MIC [10]: 0.25 µg/mL (≈ 0.571 µM); MIC [11]: 5.66 µg/mL (≈ 12.9 µM); MIC [12]: 5.6 µg/mL (≈ 12.8 µM); MIC [13]: 0.83 µg/mL (≈ 1.9 µM); MIC [14]: 2 µg/mL (≈ 4.57 µM); MIC [15]: 3 µg/mL (≈ 6.86 µM); MIC [16]: 7 µg/mL (≈ 16 µM); MIC [17]: 1.5 µg/mL (≈ 3.43 µM); MIC [18]: 6 µg/mL (≈ 13.7 µM); MIC [19]: 0.66 µg/mL (≈ 1.51 µM); MIC [20]: 0.375 µg/mL (≈ 0.857 µM); MIC [21]: 5.33 µg/mL (≈ 12.2 µM); MIC [22]: 3.33 µg/mL (≈ 7.61 µM); MIC [23]: 3 µg/mL (≈ 6.86 µM); MIC [24]: 4.66 µg/mL (≈ 10.7 µM); MIC [25]: 0.5 µg/mL (≈ 1.14 µM); MIC [26]: 3.5 µg/mL (≈ 8 µM); MIC [27]: 4 µg/mL (≈ 9.14 µM); MIC [28]: 5 µg/mL (≈ 11.4 µM); MIC [29]: 1.33 µg/mL (≈ 3.04 µM)
